# Measured values of several laboratories.
# Compare with care: the assays were run in different laboratories.
# Read-out: cell growth or viability
SMILES,cell line,method,concentration,time,measurement,result
CC(C)=CCC[C@](C)(O)[C@H]1CC[C@]2(C)[C@@H]1[C@H](O)C[C@@H]1[C@@]3(C)CC[C@H](O[C@@H]4O[C@H](CO)[C@@H](O)[C@H](O)[C@H]4O[C@@H]4O[C@H](CO)[C@@H](O)[C@H](O)[C@H]4O)C(C)(C)[C@@H]3CC[C@]12C,BEAS-2B,MTT,,72 h,IC80,> 100 µM
COC(=O)c1c(C)ncn1CC(c1cn(C)c2ccccc12)c1cn(C)c2ccccc12,human Fibroblast,MTS,20 µM,24 h,inhibition,5.1%
Cn1nnc2c(C(N)=O)ncn2c1=O,SGC-7901,,,,EC50,> 1000 µM
COC(=O)c1cccc(-c2cccc(Nc3nccc(NC4CCCCC4)n3)c2)c1,MV4-11,ATP luminescence,,72 h,EC50,7.59 µM
N#Cc1ccc(COC[C@H]2O[C@@H](n3c(NCc4ccc(Cl)c(Cl)c4)nc4c(N)ncnc43)[C@H](O)[C@@H]2O)cc1,HN-6,,,72 h,IC50,4.86 µM
COC(=O)c1c(C)ncn1CC(c1c[nH]c2ccc(C)cc12)c1c[nH]c2ccc(C)cc12,human Fibroblast,MTS,20 µM,24 h,inhibition,13.8%
COC(C)(C)CCC[C@](C)(O)[C@H]1CC[C@]2(C)[C@@H]1[C@H](O)C[C@@H]1[C@@]3(C)CC[C@H](O)C(C)(C)[C@@H]3CC[C@]12C,BEAS-2B,MTT,,72 h,IC20,4.46 µM
COc1cc(-c2ccc(-c3ccc(C(=N)N)nc3)s2)cc(OC)c1OC,LOX IMVI,SRB,,,GI50,1.87 µM
CNC(=O)COc1cc2cc(Nc3nc(N4CCC(C(=O)NCCCCCCCNC(=O)C[C@@H]5N=C(c6ccc(Cl)cc6)c6c(sc(C)c6C)-n6c(C)nnc65)CC4)ncc3Cl)cc(OC)c2n(C)c1=O,human Fibroblast,,,72 h,EC50,~0.47 µM
CCCNc1ccnc(Nc2cccc(-c3cccnc3)c2)n1,MV4-11,ATP luminescence,,72 h,EC50,0.138 µM
CC(C)(CO)Cn1nc(-c2ccc3cc(OC4CC4)ccc3c2)c2c(N)ncnc21,CRL8155,,,,GI50,> 10 µM
CC(C)Nc1ccnc(Nc2cccc(C(C)(C)C)c2)n1,MV4-11,ATP luminescence,,72 h,EC50,> 13 µM
CC(C)c1ccccc1S(=O)(=O)c1cc(N)c2ncccc2c1[N+](=O)[O-],HN-6,,,72 h,IC50,> 20 µM
COc1ccc(-c2ccc(-c3ccc(C(=N)N)nc3)s2)cc1,MDA-MB-468,SRB,,,GI50,1.63 µM
Cc1cn(CC(c2cn(C)c3ccccc23)c2cn(C)c3ccccc23)nn1,human Fibroblast,MTS,20 µM,24 h,inhibition,17.1%
COC(=O)c1cccc(-c2cccc(Nc3nccc(NC(C)C)n3)c2)c1,MV4-11,ATP luminescence,,72 h,EC50,4.89 µM
CCc1ncn(CC(c2c[nH]c3ccc(C)cc23)c2c[nH]c3ccc(C)cc23)c1C(=O)OC,human Fibroblast,MTS,20 µM,24 h,inhibition,6.7%
CC(C)Nc1ccnc(Nc2cccc(-c3ccccc3)c2)n1,MV4-11,ATP luminescence,,72 h,EC50,3.98 µM
